The source made the active and inactive calls. No cut-off for these calls is given here.
Experiments:
Protein lin-28 homolog A = target: T1, Protein lin-28 homolog A (Homo sapiens, UniProt Q9H9Z2); test: Inhibition of Cy5-preE-let-7g binding to recombinant human N-terminal His6-tagged Lin28a expressed in Escherichia coli Rosetta2 (DE3) pLysS measured after 30 to 60 mins by electrophoretic mobility shift assay
T1 sequence (Q9H9Z2 whole entry): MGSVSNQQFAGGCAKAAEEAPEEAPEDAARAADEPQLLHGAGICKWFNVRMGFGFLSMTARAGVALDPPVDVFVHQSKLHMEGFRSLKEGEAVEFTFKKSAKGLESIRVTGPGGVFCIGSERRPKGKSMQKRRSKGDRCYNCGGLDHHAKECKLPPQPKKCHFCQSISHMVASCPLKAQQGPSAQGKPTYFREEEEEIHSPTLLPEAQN

[1] = target: T2, Protein lin-28 homolog A (Homo sapiens) (UniProt Q9H9Z2); test: Inhibition of Cy5-preE-let-7a-1 binding to recombinant human N-terminal His6-tagged Lin28a expressed in Escherichia coli Rosetta2 (DE3) pLysS measured after 30 to 60 mins by electrophoretic mobility shift assay
T2 sequence (whole entry): T1 sequence (Q9H9Z2 whole entry)

[2] = target: T2, Protein lin-28 homolog A (Homo sapiens); test: Inhibition of pre-let-7g binding to recombinant human N-terminal His6-tagged Lin28a expressed in Escherichia coli Rosetta2 (DE3) pLysS assessed as increase in dicer-mediated pre-let-7g microRNA maturation at 5 to 10 uM measured after 40 mins by SYBR green2 dye based fluorescence assay
[3] = target: Endoribonuclease Dicer (Homo sapiens) (UniProt Q9UPY3); test: Inhibition of recombinant FLAG-tagged human dicer expressed in HEK293 cells assessed as reduction in pre-let-7g microRNA maturation at 5 to 10 uM after 40 mins by SYBR green2 dye based fluorescence assay; type: cell-based
[4] = target: T2, Protein lin-28 homolog A (Homo sapiens); test: Binding affinity to recombinant human N-terminal His6-tagged Lin28a cold shock domain expressed in Escherichia coli Rosetta2 (DE3) pLysS at 0.625 to 10 uM by surface plasmon resonance analysis
[5] = target: T2, Protein lin-28 homolog A (Homo sapiens); test: Binding affinity to recombinant human N-terminal His6-tagged Lin28a zinc knuckle domain expressed in Escherichia coli Rosetta2 (DE3) pLysS at 0.625 to 10 uM by surface plasmon resonance analysis
[6] = target: T3, Protein lin-28 homolog A/B (Homo sapiens) (UniProt Q6ZN17+Q9H9Z2); test: Inhibition of Lin28a/Lin28b in human JAR cells assessed as increase in mature let-7a level after 20 hrs by TRIzol dye based qRT-PCR analysis; type: cell-based
Method in brief: (§1)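 JAR cells (express Lin28a and Lin28b) exposed to compound for 20 h; miRNA levels quantified with U6 snRNA as endogenous control; three or more biological replicates, standard deviation, paired two-tailed t test.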

[7] = target: T3, Protein lin-28 homolog A/B (Homo sapiens); test: Inhibition of Lin28a/Lin28b in human JAR cells assessed as increase in mature let-7b level after 20 hrs by TRIzol dye based qRT-PCR analysis; type: cell-based; method in brief: as §1
[8] = target: T3, Protein lin-28 homolog A/B (Homo sapiens); test: Inhibition of Lin28a/Lin28b in human JAR cells assessed as increase in mature let-7d level after 20 hrs by TRIzol dye based qRT-PCR analysis; type: cell-based; method in brief: as §1
[9] = target: T3, Protein lin-28 homolog A/B (Homo sapiens); test: Inhibition of Lin28a/Lin28b in human JAR cells assessed as increase in mature let-7f level after 20 hrs by TRIzol dye based qRT-PCR analysis; type: cell-based; method in brief: as §1
[10] = target: T3, Protein lin-28 homolog A/B (Homo sapiens); test: Inhibition of Lin28a/Lin28b in human JAR cells assessed as increase in mature let-7g level after 20 hrs by TRIzol dye based qRT-PCR analysis; type: cell-based; method in brief: as §1
JAR [11] = test: Effect on miR-98 level in human JAR cells at 5 to 10 uM after 20 hrs by TRIzol dye based qRT-PCR analysis; type: functional, cell-based; method in brief: as §1
JAR [12] = test: Effect on miR-20b level in human JAR cells at 5 to 10 uM after 20 hrs by TRIzol dye based qRT-PCR analysis; type: functional, cell-based; method in brief: as §1
JAR [13] = test: Increase in mature let-7d level in Lin28a/b knockdown human JAR cells at 10 uM after 20 hrs by qRT-PCR analysis; type: functional, cell-based
Method in brief: (§2)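 Lin28 knocked-down JAR cells treated for 20 h; let-7 levels measured against U6 snRNA endogenous control; 2 biological replicates.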

JAR [14] = test: Increase in mature let-7g level in Lin28a/b knockdown human JAR cells at 10 uM after 20 hrs by qRT-PCR analysis; type: functional, cell-based; method in brief: as §2
[15] = target: T2, Protein lin-28 homolog A (Homo sapiens); test: Inhibition of Lin28a in human PA1 cells assessed as increase in mature let-7i level at 10 uM after 20 hrs by TRIzol dye based qRT-PCR analysis; type: cell-based
Method in brief: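 PA-1 ovarian teratocarcinoma cells (express Lin28a) treated for 20 h; let-7 quantified relative to U6 snRNA; 4 biological replicates, standard deviation, paired two-tailed t test.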

[16] = target: T3, Protein lin-28 homolog A/B (Homo sapiens); test: Inhibition of Lin28a/Lin28b in human JAR cells assessed as reduction in HMGA2 expression at 5 to 10 uM after 24 hrs by Western blot analysis; type: cell-based
Method in brief: (§3)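 Endogenous let-7 target proteins (HMGA2, IMP1, Ras, Lin28a) detected by Western blot in JAR or PA-1 cells after 24 h compound treatment.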

[17] = target: T3, Protein lin-28 homolog A/B (Homo sapiens); test: Inhibition of Lin28a/Lin28b in human JAR cells assessed as reduction in IMP1 expression at 5 to 10 uM after 24 hrs by Western blot analysis; type: cell-based; method in brief: as §3
[18] = target: T2, Protein lin-28 homolog A (Homo sapiens); test: Inhibition of Lin28a in human PA1 cells assessed as reduction in HMGA2 expression at 10 uM after 24 hrs by Western blot analysis; type: cell-based; method in brief: as §3
[19] = target: T3, Protein lin-28 homolog A/B (Homo sapiens); test: Inhibition of Lin28a/Lin28b in human MCF7 cells assessed as reduction in IMP1 expression at 10 uM after 24 hrs by Western blot analysis; type: cell-based
[20] = target: T3, Protein lin-28 homolog A/B (Homo sapiens); test: Inhibition of Lin28a/Lin28b in human MCF7 cells assessed as reduction in Ras expression at 10 uM after 24 hrs by Western blot analysis; type: cell-based
[21] = target: T3, Protein lin-28 homolog A/B (Homo sapiens); test: Inhibition of Lin28a/Lin28b in human paclitaxel-resistant JAR cells assessed as reduction in IMP1 expression at 10 uM measured after 24 hrs by Western blot analysis
JAR [22] = test: Inhibition of sphere formation in human JAR cells at 10 uM after 24 hrs by WST assay; type: functional, cell-based
Method in brief: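 JAR cells are pretreated with compound for 24 h, dissociated to single cells, and equal numbers of viable cells are cultured in sphere-forming media for 12 days. Sphere formation is quantified by WST assay. Three biological replicates, standard deviation, paired two-tailed t test.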

JAR [23] = test: Cytotoxicity against human JAR cells after 24 hrs by WST assay; type: functional, cell-based
PA-1 = test: Cytotoxicity against human PA1 cells after 24 hrs by WST assay; type: functional, cell-based
C2C12 = test: Cytotoxicity against mouse C2C12 cells at 10 uM after 24 hrs by WST assay; type: cell-based; details: c2c12, 24 h
[24] = Cytotoxicity against mouse C8-D1A cells at 10 uM after 24 hrs by WST assay; type: cell-based

T3 sequence (Q6ZN17 whole entry, looked up, one chain of several): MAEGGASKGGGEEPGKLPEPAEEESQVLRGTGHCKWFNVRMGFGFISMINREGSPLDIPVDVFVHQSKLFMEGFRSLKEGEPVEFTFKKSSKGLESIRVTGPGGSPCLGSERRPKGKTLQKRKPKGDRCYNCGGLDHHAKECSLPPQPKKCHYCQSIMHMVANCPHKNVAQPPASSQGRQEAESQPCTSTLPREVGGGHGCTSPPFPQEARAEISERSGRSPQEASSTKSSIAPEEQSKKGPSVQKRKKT
Endoribonuclease Dicer (Homo sapiens), sequence (Q9UPY3 whole entry, the tested form may be a part): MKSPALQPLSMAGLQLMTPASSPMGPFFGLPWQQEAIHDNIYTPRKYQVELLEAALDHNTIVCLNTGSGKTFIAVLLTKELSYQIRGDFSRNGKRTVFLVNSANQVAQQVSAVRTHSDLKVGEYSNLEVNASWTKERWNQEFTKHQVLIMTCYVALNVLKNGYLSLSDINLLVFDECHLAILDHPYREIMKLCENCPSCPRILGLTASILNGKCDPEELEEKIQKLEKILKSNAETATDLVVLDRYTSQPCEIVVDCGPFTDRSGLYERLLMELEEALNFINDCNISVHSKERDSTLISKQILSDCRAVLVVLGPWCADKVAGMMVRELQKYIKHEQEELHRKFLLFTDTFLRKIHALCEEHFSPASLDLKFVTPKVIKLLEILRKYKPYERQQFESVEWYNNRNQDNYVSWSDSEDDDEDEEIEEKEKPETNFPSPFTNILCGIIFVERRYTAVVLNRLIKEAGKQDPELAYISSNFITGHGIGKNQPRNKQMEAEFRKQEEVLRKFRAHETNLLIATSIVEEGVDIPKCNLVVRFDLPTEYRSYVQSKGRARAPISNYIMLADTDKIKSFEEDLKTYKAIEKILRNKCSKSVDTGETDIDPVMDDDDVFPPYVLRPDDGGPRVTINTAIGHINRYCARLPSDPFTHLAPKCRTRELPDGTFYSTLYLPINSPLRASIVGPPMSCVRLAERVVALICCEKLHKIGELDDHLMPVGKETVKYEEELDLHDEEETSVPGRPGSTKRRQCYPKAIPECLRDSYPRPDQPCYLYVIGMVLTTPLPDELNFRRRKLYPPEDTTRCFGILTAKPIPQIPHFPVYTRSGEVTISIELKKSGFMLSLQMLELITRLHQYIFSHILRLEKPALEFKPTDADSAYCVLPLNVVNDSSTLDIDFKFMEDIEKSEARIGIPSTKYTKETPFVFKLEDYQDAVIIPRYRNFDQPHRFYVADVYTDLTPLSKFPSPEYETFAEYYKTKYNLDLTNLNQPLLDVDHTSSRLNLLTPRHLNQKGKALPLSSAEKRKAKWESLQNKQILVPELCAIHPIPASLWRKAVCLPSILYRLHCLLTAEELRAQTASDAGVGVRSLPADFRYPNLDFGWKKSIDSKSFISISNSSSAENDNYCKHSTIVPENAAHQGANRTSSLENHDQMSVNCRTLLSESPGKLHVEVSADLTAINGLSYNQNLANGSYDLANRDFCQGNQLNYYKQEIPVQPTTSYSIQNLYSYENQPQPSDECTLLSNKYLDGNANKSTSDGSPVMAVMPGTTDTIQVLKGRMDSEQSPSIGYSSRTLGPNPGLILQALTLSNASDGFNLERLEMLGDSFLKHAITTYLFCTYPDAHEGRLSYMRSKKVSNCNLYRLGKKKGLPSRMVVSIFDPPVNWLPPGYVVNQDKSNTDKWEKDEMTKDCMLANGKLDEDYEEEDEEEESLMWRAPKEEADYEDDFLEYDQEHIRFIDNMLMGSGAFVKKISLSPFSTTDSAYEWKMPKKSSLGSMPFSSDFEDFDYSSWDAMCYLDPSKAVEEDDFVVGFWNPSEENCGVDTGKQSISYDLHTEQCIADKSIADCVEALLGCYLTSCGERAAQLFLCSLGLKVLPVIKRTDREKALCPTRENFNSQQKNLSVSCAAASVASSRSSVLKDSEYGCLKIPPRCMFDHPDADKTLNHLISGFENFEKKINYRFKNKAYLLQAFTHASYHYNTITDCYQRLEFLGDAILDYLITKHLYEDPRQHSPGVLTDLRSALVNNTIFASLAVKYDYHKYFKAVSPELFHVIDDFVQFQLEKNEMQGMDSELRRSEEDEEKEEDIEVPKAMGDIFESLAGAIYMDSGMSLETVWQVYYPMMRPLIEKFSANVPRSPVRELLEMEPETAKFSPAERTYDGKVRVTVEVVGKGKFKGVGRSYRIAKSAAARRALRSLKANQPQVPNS

In the case of `NC(=O)c1c(Nc2ccc(Cl)cc2Cl)[nH]c2c(Cl)ccc(Cl)c2c1=O`, the IC50 (Protein lin-28 homolog A) is reported as 4.8 µM, the inhibition [1] is reported as “Active” and the inhibition [2] is reported as “Active”. The inhibition [3] was “inactive”, the Activity [4] was “Active” and the Activity [5] was “inactive”. The inhibition [6] was “Dose-dependent effect”, the inhibition [7] was “Dose-dependent effect” and the inhibition [8] was “Dose-dependent effect”. For the same compound, the inhibition [9] was “Dose-dependent effect”, the inhibition [10] was “Dose-dependent effect” and the Activity (JAR [11]) was “inactive”. The Activity (JAR [12]) was “inactive”, the Activity (JAR [13]) was “inactive” and the Activity (JAR [14]) was “inactive”. The inhibition [15] was “Active”, the inhibition [16] was “Active” and the inhibition [17] was “Active”. For the same compound, the inhibition [18] was “Active”, the inhibition [19] was “inactive” and the inhibition [20] was “inactive”. For the same compound, the inhibition [21] was “Active”, the inhibition (JAR [22]) was “Active” and the Activity (JAR [23]) was “Active”. The Activity (PA-1) was “Active”, the Activity (C2C12) was “Toxic” and the Activity [24] was “Toxic”.

Reference: ChEMBL document CHEMBL4325922, “Restoring Let-7 microRNA Biogenesis Using a Small-Molecule Inhibitor of the Protein-RNA Interaction” (ACS Med Chem Lett, 2018)
